Test results reported in ChEMBL document CHEMBL1142244, “Cytotoxic constituents from the fruiting branches of Callicarpa americana collected in southern Florida” (J Nat Prod, 2007).
Values after ≈ are worked out from the molar mass of the structure shown.

What was measured:
[1] = (§1) Cytotoxicity against human MCF7 cells; type: cell-based; details: MCF7 cells, read-out: ED50 (the source's name)
[2] = (§2) Cytotoxicity against human LNCaP cells; type: cell-based; details: LNCaP cells, read-out: ED50 (the source's name)
[3] = (§3) Cytotoxicity against human Lu1 cells; type: cell-based; details: Lu1 cells, read-out: ED50 (the source's name)
TERT-RPE1 = assay: (§4) Cytotoxicity against human TERT-RPE1 cells; type: cell-based; details: tert-rpe1
Col2 = assay: (§5) Cytotoxicity against human Col2 cells; type: cell-based; details: col2
MCF7 [4] = assay: as §1; type: cell-based; details: mcf7
LNCaP [5] = assay: as §2; type: cell-based; details: lncap
Lu1 [6] = assay: as §3; type: cell-based; details: lu1
HUVEC = assay: (§6) Cytotoxicity against human HUVEC cells; type: cell-based; details: huvec
[7] = as §6; type: cell-based; details: HUVEC cells, read-out: ED50 (the source's name)
MCF7 [8] = assay: Cytotoxicity against human MCF7 cells xenografted in NCr nu/nu athymic mouse at 6.25 mg/kg, ip by hollow fiber assay; type: organism-based; parameters: dose 6.25 mg/kg, route intraperitoneal; details: in vivo
Method in brief: (§7)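 Female-unspecified NCr nu/nu athymic mice, five to six weeks old. LNCaP, Lu1 and MCF-7 cells were sealed in semi-porous hollow fibres and implanted at intraperitoneal and subcutaneous sites, each mouse carrying all three lines at both sites. Compound was given i.p. at 6.25, 12.5, 25 or 50 mg/kg, with three mice per dose group.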

LNCaP [9] = assay: Cytotoxicity against human LNCaP cells xenografted in NCr nu/nu athymic mouse at 6.25 mg/kg, ip by hollow fiber assay; type: organism-based; parameters: dose 6.25 mg/kg, route intraperitoneal; details: in vivo; method in brief: as §7
[10] = as §4; type: cell-based; details: TERT-RPE1 cells, read-out: ED50 (the source's name)
LNCaP [11] = assay: Cytotoxicity against human LNCaP cells xenografted in NCr nu/nu athymic mouse at 25 mg/kg, ip by hollow fiber assay; type: organism-based; parameters: dose 25 mg/kg, route intraperitoneal; details: in vivo; method in brief: as §7
LNCaP [12] = assay: Cytotoxicity against human LNCaP cells xenografted in NCr nu/nu athymic mouse at 12.5 mg/kg, ip by hollow fiber assay; type: organism-based; parameters: dose 12.5 mg/kg, route intraperitoneal; details: in vivo; method in brief: as §7
MCF7 [13] = assay: Cytotoxicity against human MCF7 cells xenografted in NCr nu/nu athymic mouse at 50 mg/kg, ip by hollow fiber assay; type: organism-based; parameters: dose 50 mg/kg, route intraperitoneal; details: in vivo; method in brief: as §7
[14] = as §5; type: cell-based; details: Col2 cells, read-out: ED50 (the source's name)
Lu1 [15] = assay: Cytotoxicity against human Lu1 cells xenografted in NCr nu/nu athymic mouse at 12.5 mg/kg, ip by hollow fiber assay; type: organism-based; parameters: dose 12.5 mg/kg, route intraperitoneal; details: in vivo; method in brief: as §7
LNCaP [16] = assay: Cytotoxicity against human LNCaP cells xenografted in NCr nu/nu athymic mouse at 50 mg/kg, ip by hollow fiber assay; type: organism-based; parameters: dose 50 mg/kg, route intraperitoneal; details: in vivo; method in brief: as §7
Lu1 [17] = assay: Cytotoxicity against human Lu1 cells xenografted in NCr nu/nu athymic mouse at 50 mg/kg, ip by hollow fiber assay; type: organism-based; parameters: dose 50 mg/kg, route intraperitoneal; details: in vivo; method in brief: as §7
Lu1 [18] = assay: Cytotoxicity against human Lu1 cells xenografted in NCr nu/nu athymic mouse at 25 mg/kg, ip by hollow fiber assay; type: organism-based; parameters: dose 25 mg/kg, route intraperitoneal; details: in vivo; method in brief: as §7
Lu1 [19] = assay: Cytotoxicity against human Lu1 cells xenografted in NCr nu/nu athymic mouse at 6.25 mg/kg, ip by hollow fiber assay; type: organism-based; parameters: dose 6.25 mg/kg, route intraperitoneal; details: in vivo; method in brief: as §7
MCF7 [20] = assay: Cytotoxicity against human MCF7 cells xenografted in NCr nu/nu athymic mouse at 25 mg/kg, ip by hollow fiber assay; type: organism-based; parameters: dose 25 mg/kg, route intraperitoneal; details: in vivo; method in brief: as §7
MCF7 [21] = assay: Cytotoxicity against human MCF7 cells xenografted in NCr nu/nu athymic mouse at 12.5 mg/kg, ip by hollow fiber assay; type: organism-based; parameters: dose 12.5 mg/kg, route intraperitoneal; details: in vivo; method in brief: as §7

| SMILES | CC50 [2] | CC50 [3] | Activity (TERT-RPE1) | Activity (Col2) | Activity (MCF7 [4]) | Activity (LNCaP [5]) | Activity (Lu1 [6]) | Activity (HUVEC) | CC50 [7] | further results |
| --- | --- | --- | --- | --- | --- | --- | --- | --- | --- | --- |
| CC1=CCC[C@@H]2[C@@](C)(C[C@H](O)C3=CCOC3=O)[C@H](C)CC[C@@]12C | 3.3 µg/mL (≈ 10.4 µM) | 2.9 µg/mL (≈ 9.11 µM) | – | – | – | – | – | – | – | CC50 [1]: 2.8 µg/mL (≈ 8.79 µM) |
| COc1ccc(-c2cc(=O)c3c(O)cc(OC)cc3o2)cc1 | – | – | Not Active | Not Active | Not Active | Not Active | Not Active | Not Active | – | – |
| C[C@@H]1CC[C@]2(C(=O)O)CC[C@]3(C)C(=CC[C@@H]4[C@@]5(C)C[C@@H](O)[C@@H](O)C(C)(C)[C@@H]5CC[C@]43C)[C@@H]2[C@]1(C)O [EUSCAPHIC ACID] | – | – | Not Active | Not Active | Not Active | Not Active | Not Active | Not Active | – | – |
| CC1=CCC[C@@H]2[C@@](C)(CCC3=CC(=O)O[C@H]3O)[C@H](C)CC[C@@]12C | 3.3 µg/mL (≈ 10.4 µM) | 3.7 µg/mL (≈ 11.6 µM) | – | – | – | – | – | – | 4.1 µg/mL (≈ 12.9 µM) | CC50 [1]: 3.5 µg/mL (≈ 11 µM) |
| C=C1[C@@H](O)CC[C@@H]2[C@@](C)(CCC3=CC(=O)O[C@H]3O)[C@H](C)CC[C@@]12C | – | – | Not Active | Not Active | Not Active | Not Active | Not Active | Not Active | – | – |
| CC1=CCC[C@@H]2[C@@](C)(C[C@H](O)C3=CC(=O)O[C@H]3O)[C@H](C)CC[C@@]12C | 4.1 µg/mL (≈ 12.3 µM) | 2.4 µg/mL (≈ 7.18 µM) | – | – | – | – | – | – | 1.8 µg/mL (≈ 5.38 µM) | Activity (MCF7 [8]): Not Active; Activity (LNCaP [9]): Not Active; CC50 [10]: 1.9 µg/mL (≈ 5.68 µM); Activity (LNCaP [11]): Not Active; Activity (LNCaP [12]): Not Active; Activity (MCF7 [13]): Not Active; CC50 [14]: 2.3 µg/mL (≈ 6.88 µM); Activity (Lu1 [15]): Not Active; Activity (LNCaP [16]): Not Active; Activity (Lu1 [17]): Not Active; Activity (Lu1 [18]): Not Active; Activity (Lu1 [19]): Not Active; Activity (MCF7 [20]): Not Active; Activity (MCF7 [21]): Not Active |
| CC1(C)C(=O)CC[C@@]2(C)[C@H]1CC[C@@]13C[C@H](CC[C@@H]12)[C@@](O)(CO)C3 [CALLITERPENONE] | – | – | Not Active | Not Active | Not Active | Not Active | Not Active | Not Active | – | – |
| C=C1[C@@H](O)CC[C@@H]2[C@@](C)(C[C@H](O)C3=CC(=O)OC3)[C@H](C)CC[C@@]12C | – | – | Not Active | Not Active | Not Active | Not Active | Not Active | Not Active | – | – |
| CC1=C(C=O)C[C@@H]2[C@@](C)(CCC3=CC(=O)OC3O)[C@H](C)CC[C@@]12C (some centres not stated) | 4.5 µg/mL (≈ 13.5 µM) | 8.7 µg/mL (≈ 26.2 µM) | – | – | – | – | – | – | 9.8 µg/mL (≈ 29.5 µM) | CC50 [10]: 1.9 µg/mL (≈ 5.72 µM); CC50 [14]: 9 µg/mL (≈ 27.1 µM); CC50 [1]: 3.9 µg/mL (≈ 11.7 µM) |
| CC1=CCC[C@@H]2[C@@](C)(/C=C/C3=CC(=O)O[C@H]3O)[C@H](C)CC[C@@]12C | 2.5 µg/mL (≈ 7.9 µM) | 2.6 µg/mL (≈ 8.22 µM) | – | – | – | – | – | – | 1.2 µg/mL (≈ 3.79 µM) | CC50 [1]: 2.7 µg/mL (≈ 8.53 µM) |
| COc1ccc(-c2cc(=O)c3c(O)c(OC)c(OC)cc3o2)cc1 [SALVIGENIN] | – | – | Not Active | Not Active | Not Active | Not Active | Not Active | Not Active | – | – |
| COc1cc(O)c2c(=O)cc(-c3ccc(O)cc3)oc2c1 [GENKWANIN] | > 20 µg/mL | > 20 µg/mL | – | – | – | – | – | – | > 20 µg/mL | CC50 [10]: 3.9 µg/mL (≈ 13.7 µM); CC50 [14]: > 20 µg/mL |
| CC1=CCC[C@@H]2[C@@](C)(C[C@H](O)C3=CC(=O)OC3)[C@H](C)CC[C@@]12C | – | – | Not Active | Not Active | Not Active | Not Active | Not Active | Not Active | – | – |
| CO[C@@H]1OC(=O)C=C1[C@@H](O)C[C@@]1(C)[C@H](C)CC[C@@]2(C)C(C)=CCC[C@H]12 | – | – | Not Active | Not Active | Not Active | Not Active | Not Active | Not Active | – | – |
